Data on 18 molecules can be found in PubChem BioAssay AID1735 (Vanderbilt High Throughput Screening Facility, 2009).

Records with an inconclusive call do not appear. Active and inactive are the calls of the source.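 How the source made its calls: active means sigmoid dose curve converging in at least two of three replicates, including loose fits with few points beside the midpoint; inactive means curve converging in fewer than two replicates.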

In this test the test system is HEK293 thallium flux, FluoZin-2 fluorescence, ouabain+bumetanide. Kind of test: native HEK Tl+ uptake potency with bumetanide block – HEK cells, counterscreen 2, counter-screen for KCC2 modulator project, dose response (AID 1735). The procedure, abridged: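 Material: HEK cells | Buffer or medium: HBSS-HEPES plus ouabain and bumetanide | Also added: Thallium stimulus buffer at pH 7.3 | Doses: 11-point threefold dilution series, top dose 30 µM | Schedule: Overnight plating, 10–20 s after thallium read | Detection: Kinetic fluorescence of FluoZin-2 dye, loaded as 0.5 µM AM ester | Repeats: Triplicate, replicates fitted separately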
`CCOc1[nH]n(-c2ccccc2)c(=O)c1C=Nc1ccc(F)cc1F`: the concentration for a half-maximal effect (EC50) (usually the concentration at which the effect is half-maximal) is 2200 nM.
In the case of `N=C1SCC(=O)N1c1ncc(Cc2cccc(Cl)c2)s1`, the 50% effective concentration (EC50) is 3030 nM.
For the molecule `Cc1ccc(-c2n[nH]c(=S)n2/N=C/C=C\c2ccccc2[N+](=O)[O-])cc1`, the half-maximal effective concentration (EC50) is 643 nM.
Under `O=C(NC(=S)Nc1ccc2c(c1)OCO2)c1ccc(Cl)cc1` stands 58.5 nM (inactive); under `Cc1onc(-c2ccccc2Cl)c1C(=O)NC(=S)Nc1ccc(C(C)C)cc1`, 246 nM; under `COc1ccc(N2C(=S)N=C(Nc3cccc(C)c3)C23CCCCC3)cc1`, 2620 nM.
As for `S=C(NCCc1ccccc1)N/N=C/c1cccc(Cl)c1Cl`, the EC50 was 14300 nM (inactive).
On to `COC(=O)[C@@H](NC(=O)O[C@@H]1C(=O)c2ccc(OC)cc2O[C@H]1c1cccc(C(F)(F)F)c1)C(C)C`, for which the EC50 is 612 nM.
Consider `Cc1nn(-c2nc3ccccc3[nH]2)c(N)c1-c1ccccc1`, for which the concentration giving a half-maximal response (EC50) was 2460 nM.
In the case of `COc1ccc(Cn2c(=S)[nH]c3ccccc32)cc1`, the concentration for a half-maximal effect (EC50) was 397 nM.
For `COC(=O)c1sccc1NC(=S)OC`, the concentration giving a half-maximal response (EC50) is 1580 nM.
As to `CCOc1ccc2nc(SC3CC(=O)N(c4cccc(OC)c4)C3=O)sc2c1` (stereo not drawn), the concentration giving a half-maximal response (EC50) is 3200 nM.
In the case of `CCOCCCNC(=O)c1ccc(-n2c(=S)[nH]c3ccccc3c2=O)cc1`, the EC50 is 24200 nM (inactive).
`O=[N+]([O-])c1ccc(-c2cn(-c3ccccc3F)c(=S)[nH]2)cc1`: the EC50 is 520 nM.
As to `CC(=O)c1cccc(NC(=S)NC(=O)c2ccc(C)cc2)c1`, the 50% effective concentration (EC50) is 1580 nM.
As for `NC(=S)N=Nc1c(O)n(Cc2ccc(F)cc2)c2ccccc12`, the EC50 was 2200 nM.
Consider `NC(=S)N=Nc1c(O)n(Cc2ccccc2)c2ccccc12`, for which the EC50 was 88.3 nM (inactive).
Take `O=C(NC(=S)Nc1nc(-c2cccc([N+](=O)[O-])c2)cs1)c1cc(Cl)ccc1Cl`: the EC50 is 689 nM.
